Calls of active or inactive are those of the source. No cut-off for these calls is given here.
How the values were obtained:
Rattus norvegicus [1] = species: Rattus norvegicus; test: Cardiovascular activity in isolated rat heart, concentration producing 25% increase in CF (cardiac flow).; type: functional
How it was run: (§1)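 Isolated Langendorff-perfused rat heart. Coronary flow (CF), LV +dP/dtmax and heart rate recorded during exposure to test agent. Value is the concentration giving a 25% rise in CF or in LV +dP/dtmax, mean ± SE. At least two hearts per compound.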

Rattus norvegicus [2] = species: Rattus norvegicus; test: Cardiovascular activity in isolated rat heart, concentration producing 25% increase in LV + dP/dtmax.; type: functional; how it was run: as §1
[3] = biological target: Voltage-gated L-type calcium channel (Rattus norvegicus, UniProt P22002+Q02485+P27732); test: Affinity to bind dihydropyridine receptor (DHP receptor) by inhibiting the radioligand [3H]nitrendipine; type: protein assay
How it was run: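 [3H]nitrendipine displacement, rat brain cortical membranes. Each compound first screened at 1000 nM; if inhibition exceeded 40%, a four- to seven-point curve with unlabeled compound was run. IC50 generally mean of two experiments, each in triplicate. ">1000 nM" means under 40% inhibition of control binding at 1000 nM.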

Rattus norvegicus [4] = species: Rattus norvegicus; test: Compound was tested for the cardiovascular activity in isolated rat heart. Value represents the concentration producing 25% increase in CF (cardiac flow); NA indicates not active; type: functional; how it was run: as §1
Rattus norvegicus [5] = species: Rattus norvegicus; test: Compound was tested for the cardiovascular activity in isolated rat heart. Value represents the concentration producing 25% increase in LV + dP/dtmax; NA indicates not active; type: functional; how it was run: as §1
Oryctolagus cuniculus [6] = species: Oryctolagus cuniculus; test: Vasorelaxant effect at a concentration of 10e-4 M on rabbit aortic rings previously contracted with 50 mM KCl.; type: functional, Aorta; parameters: unit not given here
How it was run: (§2)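 Rabbit aortic rings precontracted with 50 mM KCl or 1.0 μM norepinephrine, then exposed to increasing concentrations of test agent. Relaxation recorded at each concentration.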

Oryctolagus cuniculus [7] = species: Oryctolagus cuniculus; test: Vasorelaxant effect at a concentration of 10e-5 M on rabbit aortic rings previously contracted with 50 mM KCl.; type: functional, Aorta; parameters: unit not given here; how it was run: as §2
Oryctolagus cuniculus [8] = species: Oryctolagus cuniculus; test: Vasorelaxant effect at a concentration of 10e-6 M on rabbit aortic rings previously contracted with 50 mM KCl.; type: functional, Aorta; parameters: unit not given here; how it was run: as §2
Oryctolagus cuniculus [9] = species: Oryctolagus cuniculus; test: Vasorelaxant effect at a concentration of 10e-5 M on rabbit aortic rings previously contracted with 1.0 uM Norepinephrine.; type: functional, Aorta; parameters: unit not given here; how it was run: as §2
Oryctolagus cuniculus [10] = species: Oryctolagus cuniculus; test: Vasorelaxant effect at a concentration of 10e-7 M on rabbit aortic rings previously contracted with 1.0 uM Norepinephrine.; type: functional, Aorta; parameters: unit not given here; how it was run: as §2
Oryctolagus cuniculus [11] = species: Oryctolagus cuniculus; test: Vasorelaxant effect at a concentration of 10e-6 M on rabbit aortic rings previously contracted with 1.0 uM Norepinephrine.; type: functional, Aorta; parameters: unit not given here; how it was run: as §2
Oryctolagus cuniculus [12] = species: Oryctolagus cuniculus; test: Vasorelaxant effect at a concentration of 10e-7 M on rabbit aortic rings previously contracted with 50 mM KCl.; type: functional, Aorta; parameters: unit not given here; how it was run: as §2
Oryctolagus cuniculus [13] = species: Oryctolagus cuniculus; test: Vasorelaxant effect at a concentration of 10e-4 M on rabbit aortic rings previously contracted with 1.0 uM Norepinephrine.; type: functional, Aorta; parameters: unit not given here; how it was run: as §2

Row | Compound | EC25 (Rattus norvegicus [1]) | EC25 (Rattus norvegicus [2]) | IC50 [3] | also measured
1 | CCO/C(O)=C1\C(C[S+]([O-])c2ccccc2F)=NC(C)=C(C#N)C1c1ccccc1C(F)(F)F (stereo not given) | 360 nM | 930 nM | > 1000 nM | –
2 | CC1=C(C#N)C(c2ccccc2C(F)(F)F)/C(=C(\O)OC(C)C)C(CS(=O)(=O)c2ccccc2)=N1 (stereo not given) | <100 nM | inactive | 390 nM | –
3 | CCO/C(O)=C1\C(C[S+]([O-])c2ccncc2)=NC(C)=C(C#N)C1c1ccccn1 (stereo not given) | – | – | > 1000 nM | EC25 (Rattus norvegicus [4]): inactive; EC25 (Rattus norvegicus [5]): inactive
4 | CCO/C(O)=C1\C(CSc2ccc(NC(C)=O)cc2)=NC(C)=C(C#N)C1c1ccccc1C(F)(F)F (stereo not given) | 260 nM | inactive | 205 nM | –
5 | CCO/C(O)=C1\C(C[S+]([O-])c2ccncc2)=NC(C)=C(C#N)C1c1ccccc1C(F)(F)F (stereo not given) | inactive | 1200 nM | 1100 nM | –
6 | CCO/C(O)=C1\C(C[S+]([O-])c2ccccc2)=NC(C)=C(C#N)C1c1ccccc1Cl (stereo not given) | 540 nM | 910 nM | > 1000 nM | –
7 | CC1=C(C#N)C(c2ccccc2C(F)(F)F)/C(=C(\O)OCCN(C)Cc2ccccc2)C(C[S+]([O-])c2ccccc2)=N1 (stereo not given) | 420 nM | 120 nM | > 1000 nM | –
8 | CCO/C(O)=C1\C(CS(=O)(=O)c2ccccc2)=NC(C)=C(C#N)C1c1cccc([N+](=O)[O-])c1 (stereo not given) | 510 nM | 520 nM | 300 nM | –
9 | CCOC(=O)C1=C(C[S+]([O-])c2ccccc2)NC(C)=C(C#N)C1c1cccc([N+](=O)[O-])c1 (stereo in doubt; 32b) [listing 1 of 2 here] | – | – | – | EC25 (Rattus norvegicus [4]): inactive
10 | CCOC(=O)C1=C(C[S+]([O-])c2ccccc2)NC(C)=C(C#N)C1c1ccccc1C(F)(F)F (stereo in doubt; 29b) | 1300 nM | 170 nM | 2800 nM | –
11 | CC1=C(C#N)C(c2ccccc2C(F)(F)F)/C(=C(\O)OC(C)C)C(C[S+]([O-])c2ccccc2)=N1 (stereo not given) | 240 nM | – | 500 nM | EC25 (Rattus norvegicus [5]): inactive
12 | CCOC(=O)C1=C(C[S+]([O-])c2ccccc2)NC(C)=C(C#N)C1c1cccc([N+](=O)[O-])c1 (stereo in doubt; 32a) [listing 1 of 2 here] | – | 2500 nM | > 1000 nM | –
13 | CCO/C(O)=C1\C(CS(=O)(=O)c2ccccc2Cl)=NC(C)=C(C#N)C1c1ccccc1C(F)(F)F (stereo not given) | 350 nM | 360 nM | > 500 nM | –
14 | C=CCO/C(O)=C1\C(CS(=O)(=O)c2ccccc2)=NC(C)=C(C#N)C1c1ccccc1C(F)(F)F (stereo not given) | <100 nM | 300 nM | 580 nM | –
15 | CC1=C(C#N)C(c2ccccc2C(F)(F)F)/C(=C(\O)OC(C)C)C(CSc2ccccc2)=N1 (stereo not given) | – | – | 250 nM | Vasorelaxant effect (Oryctolagus cuniculus [6]): 74; Vasorelaxant effect (Oryctolagus cuniculus [7]): 30; Vasorelaxant effect (Oryctolagus cuniculus [8]): 2; Vasorelaxant effect (Oryctolagus cuniculus [9]): 8; Vasorelaxant effect (Oryctolagus cuniculus [10]): -1; Vasorelaxant effect (Oryctolagus cuniculus [11]): -2; Vasorelaxant effect (Oryctolagus cuniculus [12]): 0; Vasorelaxant effect (Oryctolagus cuniculus [13]): 9
16 | CCO/C(O)=C1\C(CS(=O)(=O)c2ccccc2F)=NC(C)=C(C#N)C1c1ccccc1C(F)(F)F (stereo not given) | 90 nM | 390 nM | > 1000 nM | –
17 | CCO/C(O)=C1\C(C[S+]([O-])c2ccccc2C)=NC(C)=C(C#N)C1c1ccccc1C(F)(F)F (stereo not given) | 800 nM | 130 nM | > 1000 nM | –
18 | CCOC(=O)C1=C(C[S+]([O-])c2ccccc2)NC(C)=C(C#N)C1c1cccc([N+](=O)[O-])c1 (stereo in doubt; 32b) [listing 2 of 2 here] | – | 3000 nM | > 1000 nM | –
19 | CCO/C(O)=C1\C(CS(=O)(=O)c2ccccc2C)=NC(C)=C(C#N)C1c1ccccc1C(F)(F)F (stereo not given) | 470 nM | 320 nM | > 1000 nM | –
20 | CCO/C(O)=C1\C(CS(=O)(=O)c2ccccc2)=NC(C)=C(C#N)C1C1CCCCC1 (stereo not given) | 520 nM | 1090 nM | > 1000 nM | –

Row | Compound | EC25 (Rattus norvegicus [1]) | EC25 (Rattus norvegicus [2]) | IC50 [3] | also measured
21 | CCO/C(O)=C1\C(C[S+]([O-])c2ccccc2Cl)=NC(C)=C(C#N)C1c1ccccc1C(F)(F)F (stereo not given) | 260 nM | 200 nM | > 1000 nM | –
22 | CCO/C(O)=C1\C(CS(=O)(=O)c2ccc(Cl)cc2)=NC(C)=C(C#N)C1c1ccccc1C(F)(F)F (stereo not given) | 550 nM | – | 91 nM | EC25 (Rattus norvegicus [5]): inactive
23 | CCOC(=O)C1=C(C[S+]([O-])c2ccccc2)NC(C)=C(C#N)C1c1ccccc1C(F)(F)F (stereo in doubt; 29a) [listing 1 of 2 here] | – | 120 nM | 1600 nM | –
24 | CC1=C(C#N)C(c2ccccc2C(F)(F)F)/C(=C(\O)OCCN2CCCCC2)C(C[S+]([O-])c2ccccc2)=N1 (stereo not given) | – | – | > 1000 nM | EC25 (Rattus norvegicus [4]): inactive; EC25 (Rattus norvegicus [5]): inactive
25 | CCO/C(O)=C1\C(C[S+]([O-])c2ccc(OC)cc2)=NC(C)=C(C#N)C1c1ccccc1C(F)(F)F (stereo not given) | 300 nM | – | 1200 nM | EC25 (Rattus norvegicus [5]): inactive
26 | CCOC(=O)C1=C(C[S+]([O-])c2ccccc2)NC(C)=C(C#N)C1c1cccc([N+](=O)[O-])c1 (stereo in doubt; 32a) [listing 2 of 2 here] | – | – | – | EC25 (Rattus norvegicus [4]): inactive
27 | CCO/C(O)=C1\C(C(C)S(=O)(=O)c2ccccc2)=NC2=C(C(=O)CCC2)C1c1ccccc1C(F)(F)F (stereo not given) | 1400 nM | <100 nM | – | –
28 | CCOC(=O)C1=C(CS(=O)(=O)c2ccccc2)N(C)C2=C(C(=O)CCC2)C1c1ccccc1C(F)(F)F (stereo not given) | 180 nM | <100 nM | – | –
29 | CCO/C(O)=C1\C(CS(=O)(=O)c2ccncc2)=NC(C)=C(C#N)C1c1ccccn1 (stereo not given) | – | – | > 1000 nM | EC25 (Rattus norvegicus [4]): inactive; EC25 (Rattus norvegicus [5]): inactive
30 | CCOC(=O)C1=C(C[S+]([O-])c2ccccc2)NC(C)=C(C#N)C1c1ccccc1C(F)(F)F (stereo in doubt; 29a) [listing 2 of 2 here] | – | – | – | EC25 (Rattus norvegicus [4]): inactive
31 | CC1=C(C#N)C(c2ccccc2C(F)(F)F)/C(=C(\O)OCCC#N)C(CSc2ccccc2)=N1 (stereo not given) | – | – | 1000 nM | –
32 | CCO/C(O)=C1\C(CSc2ccncc2)=NC(C)=C(C#N)C1c1ccccn1 (stereo not given) | – | – | > 1000 nM | –
33 | CCO/C(O)=C1\C(CSc2ccc(Cl)cc2)=NC(C)=C(C#N)C1c1ccccc1C(F)(F)F (stereo not given) | – | – | 100 nM | –
34 | CCO/C(O)=C1\C(CS(=O)(=O)c2ccc(OC)cc2)=NC(C)=C(C#N)C1c1ccccc1C(F)(F)F (stereo not given) | 300 nM | inactive | 109 nM | –
35 | CCO/C(O)=C1\C(CS(=O)(=O)c2ccncc2)=NC(C)=C(C#N)C1c1ccccc1C (stereo not given) | – | – | 1410 nM | –
36 | CCOC(=O)C1=C(C[S+]([O-])c2ccccc2)N(CCN(CC)CC)C(C)=C(C#N)C1c1ccccc1C(F)(F)F (stereo not given) | 500 nM | 330 nM | > 1000 nM | –
37 | CO/C(O)=C1\C(C[S+]([O-])c2ccccc2)=NC(C)=C(C#N)C1c1ccccc1C(F)(F)F (stereo not given) | 1480 nM | 260 nM | > 1000 nM | –
38 | CCO/C(O)=C1\C(CS(=O)(=O)c2ccccc2)=NC(C)=C(C#N)C1c1ccccn1 (stereo not given) | – | – | > 1000 nM | –
39 | CCOC(=O)C1=C(CSc2ccccc2)N(CCN(CC)CC)C(C)=C(C#N)C1c1ccccc1C(F)(F)F (stereo not given) | – | – | 1000 nM | –

— ChEMBL document CHEMBL1125592, “Calcium channel blocking and positive inotropic activities of ethyl 5-cyano-1,4-dihydro-6-methyl-2-[(phenylsulfonyl)methyl]-4-aryl-3- pyridine-carboxylate and analogues. Synthesis and structure-activity relationships” (J Med Chem, 1991)
